Data as given in ChEMBL document CHEMBL4043283, “Discovery and Preclinical Development of IIIM-290, an Orally Active Potent Cyclin-Dependent Kinase Inhibitor” (J Med Chem, 2018).
Values after ≈ are worked out from the molar mass of the structure shown. Active and inactive are the calls of the source. The calls are words filed in the database; no cut-off is given here.

Experiments:
[1] = target: CDK9/cyclin T1 (Homo sapiens) (UniProt O60563+P50750); experiment: Inhibition of CDK9/cyclin T1 (unknown origin) at 0.5 uM using YSPTSPSYSPTSPSYSPTSPKKK as substrate after 30 mins in presence of [33P]-gamma-ATP by filter binding assay relative to control; type: protein-complex assay
MCF7 = experiment: Growth inhibition of human MCF7 cells at 10 uM after 48 hrs by MTT assay relative to control; type: functional; details: MCF7, 48 h, read-out: GI
Method in brief: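 Single-concentration primary screen at 10 μM by MTT assay. Cells were NCI-sourced cancer lines grown in appropriate medium at 37 °C, 95% humidity, 5% CO2. Growth inhibition is expressed relative to control.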

MIA PaCa-2 [2] = experiment: Growth inhibition of human MIAPaCa2 cells after 48 hrs by MTT assay; type: functional; details: MIA PaCa-2, 48 h
Method in brief: (§1)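 Cancer cell lines sourced from the National Cancer Institute (USA). Cells kept in appropriate growth medium at 37 °C, 95% humidity, 5% CO2. Antiproliferation read by tetrazolium (MTT) assay. GI50 values were determined only for compounds selected after an initial single-concentration screen.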

CDK1/Cyclin E = CDK1/Cyclin E (Homo sapiens, UniProt P06493); experiment: Inhibition of CDK1/cyclin E (unknown origin) after 30 mins in presence of [33P]-gamma-ATP by filter binding assay; type: protein-complex assay
CDK1/Cyclin E, sequence (P06493 whole entry): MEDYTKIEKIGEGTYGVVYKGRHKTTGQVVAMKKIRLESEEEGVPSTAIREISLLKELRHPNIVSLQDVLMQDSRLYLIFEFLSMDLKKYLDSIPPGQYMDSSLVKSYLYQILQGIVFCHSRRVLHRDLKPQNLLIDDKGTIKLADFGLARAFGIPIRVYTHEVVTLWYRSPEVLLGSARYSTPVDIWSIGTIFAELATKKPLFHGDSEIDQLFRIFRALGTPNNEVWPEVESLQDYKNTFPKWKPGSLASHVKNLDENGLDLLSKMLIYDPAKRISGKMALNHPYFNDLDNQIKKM
CDK1/Cyclin E, sequence (P24864 whole entry, further chain): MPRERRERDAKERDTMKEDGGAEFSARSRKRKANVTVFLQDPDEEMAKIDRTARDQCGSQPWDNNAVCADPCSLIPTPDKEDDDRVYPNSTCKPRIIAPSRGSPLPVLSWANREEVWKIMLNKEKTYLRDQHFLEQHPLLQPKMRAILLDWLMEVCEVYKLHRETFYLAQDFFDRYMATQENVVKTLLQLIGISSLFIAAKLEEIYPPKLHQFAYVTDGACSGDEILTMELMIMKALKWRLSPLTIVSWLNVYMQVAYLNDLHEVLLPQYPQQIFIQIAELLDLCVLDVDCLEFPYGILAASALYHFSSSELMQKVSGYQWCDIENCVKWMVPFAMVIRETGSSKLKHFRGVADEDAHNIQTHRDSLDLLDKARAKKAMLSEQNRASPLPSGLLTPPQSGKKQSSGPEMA

CDK2/Cyclin O = CDK2/Cyclin O (Homo sapiens, UniProt P22674+P24941); experiment: Inhibition of CDK2/cyclin O (unknown origin) after 30 mins in presence of [33P]-gamma-ATP by filter binding assay; type: protein-complex assay
CDK4/Cyclin D3 = CDK4/Cyclin D3 (Homo sapiens, UniProt P11802); experiment: Inhibition of CDK4/cyclin D3 (unknown origin) after 30 mins in presence of [33P]-gamma-ATP by filter binding assay; type: protein-complex assay
CDK4/Cyclin D3, sequence (P11802 whole entry): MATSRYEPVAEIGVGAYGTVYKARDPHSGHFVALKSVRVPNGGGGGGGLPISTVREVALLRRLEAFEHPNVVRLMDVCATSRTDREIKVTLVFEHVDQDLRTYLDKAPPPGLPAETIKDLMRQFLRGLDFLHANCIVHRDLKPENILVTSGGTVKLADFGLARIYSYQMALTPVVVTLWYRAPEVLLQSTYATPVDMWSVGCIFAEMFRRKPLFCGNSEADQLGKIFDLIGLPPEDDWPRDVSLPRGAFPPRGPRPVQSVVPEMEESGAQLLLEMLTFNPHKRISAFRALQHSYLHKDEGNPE
CDK4/Cyclin D3, sequence (P30281 whole entry, further chain): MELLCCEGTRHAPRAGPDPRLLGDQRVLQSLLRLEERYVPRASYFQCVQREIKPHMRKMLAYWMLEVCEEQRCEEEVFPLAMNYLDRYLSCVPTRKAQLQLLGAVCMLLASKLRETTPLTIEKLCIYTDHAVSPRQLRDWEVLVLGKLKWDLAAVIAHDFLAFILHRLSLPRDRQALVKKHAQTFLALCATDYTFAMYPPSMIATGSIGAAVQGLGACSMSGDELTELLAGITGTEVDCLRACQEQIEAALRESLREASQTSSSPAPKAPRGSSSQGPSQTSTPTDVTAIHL

[3] = system: Mast/stem cell growth factor receptor Kit (Homo sapiens), P10721 [A829P]; experiment: Inhibition of partial length human KIT A829P mutant expressed in mammalian expression system at 0.5 uM by KINOMEscan method relative to control
Mast/stem cell growth factor receptor Kit (Homo sapiens), P10721 [A829P], sequence (P10721 whole entry A829P): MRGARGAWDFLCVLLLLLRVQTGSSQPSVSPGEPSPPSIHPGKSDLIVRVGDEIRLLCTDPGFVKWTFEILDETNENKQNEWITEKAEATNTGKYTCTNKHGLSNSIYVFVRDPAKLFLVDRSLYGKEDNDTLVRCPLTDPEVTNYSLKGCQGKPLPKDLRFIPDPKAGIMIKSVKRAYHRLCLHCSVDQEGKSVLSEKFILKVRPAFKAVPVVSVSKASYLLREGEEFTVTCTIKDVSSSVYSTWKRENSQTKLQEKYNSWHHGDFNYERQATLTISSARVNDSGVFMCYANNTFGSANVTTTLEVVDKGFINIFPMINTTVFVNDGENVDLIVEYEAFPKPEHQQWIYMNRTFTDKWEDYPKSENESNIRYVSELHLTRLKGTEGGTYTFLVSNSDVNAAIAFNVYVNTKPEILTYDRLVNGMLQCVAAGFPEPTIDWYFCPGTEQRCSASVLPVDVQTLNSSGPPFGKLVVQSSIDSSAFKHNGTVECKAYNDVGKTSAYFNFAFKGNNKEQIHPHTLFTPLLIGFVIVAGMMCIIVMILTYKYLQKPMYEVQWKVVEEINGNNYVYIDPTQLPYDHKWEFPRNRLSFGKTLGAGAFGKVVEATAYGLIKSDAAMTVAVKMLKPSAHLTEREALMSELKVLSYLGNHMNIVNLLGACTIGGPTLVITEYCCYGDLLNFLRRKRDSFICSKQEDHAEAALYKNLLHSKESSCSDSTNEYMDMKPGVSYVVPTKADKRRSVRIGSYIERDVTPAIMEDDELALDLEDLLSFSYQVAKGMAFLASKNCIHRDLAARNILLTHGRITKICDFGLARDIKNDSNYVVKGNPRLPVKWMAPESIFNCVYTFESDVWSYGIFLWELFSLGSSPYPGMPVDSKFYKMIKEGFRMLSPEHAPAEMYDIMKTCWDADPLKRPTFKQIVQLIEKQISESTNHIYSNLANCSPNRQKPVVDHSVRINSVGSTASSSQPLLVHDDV
Method in brief: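 Competition binding screen (KINOMEscan) at 0.5 μM; primary binding read out as % of control, lower values indicating stronger interaction.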

[4] = target: Voltage-gated inwardly rectifying potassium channel KCNH2 (Homo sapiens, UniProt Q12809); experiment: Inhibition of [3H]-astemizole binding to human ERG expressed in HEK293 cell membranes by scintillation counting method
Voltage-gated inwardly rectifying potassium channel KCNH2, sequence (Q12809 whole entry): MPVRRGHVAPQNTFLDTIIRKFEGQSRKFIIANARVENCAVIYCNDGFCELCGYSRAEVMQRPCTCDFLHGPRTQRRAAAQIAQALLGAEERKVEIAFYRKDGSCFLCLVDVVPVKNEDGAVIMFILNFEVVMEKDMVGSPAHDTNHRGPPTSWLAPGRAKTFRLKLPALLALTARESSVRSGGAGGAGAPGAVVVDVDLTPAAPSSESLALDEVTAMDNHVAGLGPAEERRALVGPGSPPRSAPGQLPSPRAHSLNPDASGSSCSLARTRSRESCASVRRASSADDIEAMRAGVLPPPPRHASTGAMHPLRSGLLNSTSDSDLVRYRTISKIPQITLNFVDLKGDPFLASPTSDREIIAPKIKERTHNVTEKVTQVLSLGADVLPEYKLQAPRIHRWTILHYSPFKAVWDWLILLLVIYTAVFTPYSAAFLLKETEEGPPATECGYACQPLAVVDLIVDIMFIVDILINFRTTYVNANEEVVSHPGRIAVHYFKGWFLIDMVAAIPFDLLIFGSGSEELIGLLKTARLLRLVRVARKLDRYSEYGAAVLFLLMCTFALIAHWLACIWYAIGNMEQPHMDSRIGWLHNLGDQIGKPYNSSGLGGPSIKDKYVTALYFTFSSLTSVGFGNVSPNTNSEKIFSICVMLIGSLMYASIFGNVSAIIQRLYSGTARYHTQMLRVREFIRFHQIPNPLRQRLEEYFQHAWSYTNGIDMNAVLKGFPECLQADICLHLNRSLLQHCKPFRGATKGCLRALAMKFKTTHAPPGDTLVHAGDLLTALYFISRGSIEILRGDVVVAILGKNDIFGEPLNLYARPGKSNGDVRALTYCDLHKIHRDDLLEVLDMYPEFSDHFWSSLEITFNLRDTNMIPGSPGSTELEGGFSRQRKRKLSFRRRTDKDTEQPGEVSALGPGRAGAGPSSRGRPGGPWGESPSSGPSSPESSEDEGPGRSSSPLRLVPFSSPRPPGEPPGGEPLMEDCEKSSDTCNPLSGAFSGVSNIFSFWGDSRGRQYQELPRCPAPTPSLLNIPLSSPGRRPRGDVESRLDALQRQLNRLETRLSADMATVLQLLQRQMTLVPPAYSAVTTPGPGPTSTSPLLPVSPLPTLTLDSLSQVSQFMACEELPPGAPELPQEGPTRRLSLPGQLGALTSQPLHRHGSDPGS

T47D = experiment: Growth inhibition of human T47D cells after 48 hrs by MTT assay; type: functional; method in brief: as §1
[5] = Growth inhibition of human SW630 cells after 48 hrs by MTT assay; type: functional; details: SW630, 48 h; method in brief: as §1
HOP-62 = experiment: Growth inhibition of human HOP62 cells after 48 hrs by MTT assay; type: functional; details: HOP-62, 48 h; method in brief: as §1
NCI-H226 = experiment: Growth inhibition of human NCI-H226 cells after 48 hrs by MTT assay; type: functional; details: NCI-H226, 48 h; method in brief: as §1
HOP-92 = experiment: Growth inhibition of human HOP92 cells after 48 hrs by MTT assay; type: functional; details: HOP-92, 48 h; method in brief: as §1
MIA PaCa-2 [6] = experiment: Induction of apoptosis in human MIAPaCa2 cells assessed as chromatin condensation in nuclei after 24 hrs by scanning electron microscopy; type: functional, cell-based
Method in brief: (§2)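 Cells exposed to different compound concentrations for 24 h on coverslips, fixed in 2.5% glutaraldehyde in 0.1 M phosphate buffer pH 7.2 (4 °C, 24 h), postfixed in 1% OsO4 4 h, ethanol-dehydrated, critical-point dried with HMDS, gold-coated, imaged at 20 kV.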

MIA PaCa-2 [7] = experiment: Induction of apoptosis in human MIAPaCa2 cells assessed as intracellular vesicle formation after 24 hrs by scanning electron microscopy; type: functional, cell-based; method in brief: as §2
MIA PaCa-2 [8] = experiment: Induction of apoptosis in human MIAPaCa2 cells assessed as PARP cleavage by Western blot method; type: functional, cell-based
Method in brief: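 Lysate protein quantified against a BSA standard; 70 μg resolved by SDS-PAGE, transferred to PVDF overnight at 4 °C, 30 V; blocked 1 h in 5% nonfat milk/TBST; primary antibodies 2–4 h, HRP anti-mouse secondary 1 h; ECL detection on X-ray film.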

[9] = Thermodynamic equilibrium solubility of compound in SGF at pH 1.2 after 5 hrs by shake flask method; type: physicochemical; details: read-out: Therm_solubility
Cytochrome P450 2C9 = Cytochrome P450 2C9 (Homo sapiens, UniProt P11712); experiment: Inhibition of human CYP2C9 using fluorogenic substrate preincubated with co-factor for 10 mins followed by enzyme-substrate addition by fluorometric method; type: ADME
Cytochrome P450 2C9, sequence (P11712 whole entry): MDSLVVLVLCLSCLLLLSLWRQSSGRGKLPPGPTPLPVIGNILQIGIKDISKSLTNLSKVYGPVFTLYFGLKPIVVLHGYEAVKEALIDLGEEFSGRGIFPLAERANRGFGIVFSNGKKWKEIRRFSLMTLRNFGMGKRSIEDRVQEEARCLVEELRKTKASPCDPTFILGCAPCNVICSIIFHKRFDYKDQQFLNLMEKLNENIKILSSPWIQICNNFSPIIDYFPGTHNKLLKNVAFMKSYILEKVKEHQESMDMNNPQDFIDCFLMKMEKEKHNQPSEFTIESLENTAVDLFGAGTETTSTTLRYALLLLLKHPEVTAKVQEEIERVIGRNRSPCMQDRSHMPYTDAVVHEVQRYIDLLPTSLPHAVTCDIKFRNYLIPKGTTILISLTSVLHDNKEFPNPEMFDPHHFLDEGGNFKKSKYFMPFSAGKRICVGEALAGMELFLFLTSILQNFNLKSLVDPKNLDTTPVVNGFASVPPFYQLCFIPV
Method in brief: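 Cofactor plus test item or vehicle, in triplicate, preincubated 10 min at 37 °C; prewarmed enzyme–substrate mix added and incubated at 37 °C with shaking. Quench: acetonitrile (CYP2C19, CYP3A4) or 0.25 M Tris in 60% methanol (CYP2C9, CYP2D6). Metabolite fluorescence read; % inhibition computed against enzyme controls and enzyme-free blanks.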

[10] = Intrinsic clearance in dog hepatocytes assessed per million cells at 3 uM after 180 mins by LC-MS/MS analysis; type: ADME, cell-based, Canis lupus familiaris, Hepatocyte; details: read-out: CLH
Method in brief: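 Intrinsic clearance obtained from substrate disappearance over time, reported per mg protein (microsomes, S9) or per 10^6 cells (hepatocytes).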

[11] = Half life in dog liver S9 fraction preincubated for 5 mins followed by NADPH addition measured after 30 mins by LC-MS/MS analysis; type: ADME, tissue-based, Canis lupus familiaris
[12] = Elimination half life in BALB/c mouse at 10 mg/kg, po by LC-MS/MS analysis; type: ADME, organism-based; details: in vivo, read-out: beta t1/2 (converted)
[13] = Elimination half life in BALB/c mouse at 1 mg/kg, iv by LC-MS/MS analysis; type: ADME, organism-based; details: in vivo, read-out: beta t1/2 (converted)
[14] = Initial concentration in BALB/c mouse at 1 mg/kg, iv by LC-MS/MS analysis; type: ADME, organism-based; details: in vivo
[15] = Half life in BALB/c mouse at 10 mg/kg, po by LC-MS/MS analysis; type: ADME, organism-based; details: in vivo
[16] = AUC in BALB/c mouse at 30 mg/kg, po by LC-MS/MS analysis; type: ADME, organism-based; details: in vivo
Lung = experiment: Drug uptake in Sprague-Dawley rat lung at 30 mg/kg, po after 8 hrs; type: ADME, organism-based; details: in vivo
Liver = experiment: Drug uptake in BALB/c mouse liver at 30 mg/kg, po after 8 hrs; type: ADME, organism-based; details: in vivo
Ehrlich = experiment: Antitumor activity against Swiss mouse EAC allografted in Swiss albino mouse assessed as tumor growth inhibition at 100 mg/kg, po administered for 9 day measured on day 13 relative to control; type: functional; details: read-out: TGI
[17] = Ratio of Cmax in BALB/c mouse at 30 mg/kg, po to GI50 for human HL60 cells
[18] = Ratio of Cmax in Sprague-Dawley rat at 30 mg/kg, po to GI50 for human MIAPaCa2 cells
[19] = Efflux ratio of apparent permeability across basolateral to apical side over apical to basolateral side in human Caco2 cells after 90 mins by LC-MS/MS analysis; type: ADME, cell-based; details: Caco-2
Method in brief: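 Caco-2 monolayers cultured for 21 days. Test compound applied in HBSS buffer with 10 mM HEPES. Samples drawn from both the apical and basolateral chambers.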

Salmonella typhimurium = experiment: Mutagenicity in Salmonella typhimurium TA1535 at 50 ug/plate in presence of liver S9 fraction by Ames test; type: toxicity; details: salmonella enterica subsp. enterica serovar typhimurium

## CN1CC[C@H](c2c(O)cc(O)c3c(=O)cc(/C=C/c4c(Cl)cccc4Cl)oc23)[C@H](O)C1
[1]
  inhibition: 94%
MCF7
  inhibition of growth at 10 µM: 80%
MIA PaCa-2 [2]
  GI50: 1000 nM
CDK1/Cyclin E
  IC50: 75.9 nM
CDK2/Cyclin O
  IC50: 138 nM
CDK4/Cyclin D3
  IC50: 22.5 nM
[3]
  inhibition: > 98%
[4]
  IC50: > 50000 nM
T47D
  GI50: 6000 nM
[5]
  GI50: 300 nM
HOP-62
  GI50: 7000 nM
NCI-H226
  GI50: 4000 nM
HOP-92
  GI50: 3000 nM
MIA PaCa-2 [6]
  Activity: Active
MIA PaCa-2 [7]
  Activity: Active
MIA PaCa-2 [8]
  Activity: Dose-dependent effect
[9]
  solubility thermodynamic at 5 h: 8.81 µg/mL (≈ 19.1 µM)
Cytochrome P450 2C9
  IC50: > 20000 nM
[10]
  hepatocyte CLint at 3 µM: 12.3 µL/min/1e6 cells
[11]
  half-life: 1.95 h
[12]
  half-life: 4.65 h
[13]
  half-life: 5.46 h
[14]
  C0: 859 ng/mL
[15]
  half-life: 3.61 h
[16]
  AUC: 11.3 µM·h
Lung
  Drug uptake: Active
Liver
  Drug uptake: Active
Ehrlich
  inhibition in vivo at 100 mg/kg: 39%
[17]
  Ratio: 4
[18]
  Ratio: 4
[19]
  efflux ratio at 1.5 h: 1.8
Salmonella typhimurium
  Activity: Non-Toxic
